According to ChEMBL document CHEMBL4689842, “EUbOPEN Chemogenomics Library wave 1” (2021):

Tested on: Fibroblast
Assay: Multiplex assay against human fibroblast
Format: toxicity, cell-based
Outline: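 Cells were classed with CellPathfinder machine-learning gating, first as Hoechst high-intensity objects or normal cells, then (normal cells) as healthy, pyknosed or fragmented nuclei, and finally (pyknosed cells) as mitotic or apoptotic. Staining of live cells at seeding used Hoechst33342, BioTracker Green Microtubule Cytoskeleton Dye, MitoTracker Red and Annexin V Alexa Fluor 680, with imaging on a CQ1 microscope at 37°C and 5% CO2 after compound addition. Tubulin, mitochondrial-mass and membrane-permeability phenotypes are per cents of healthy-nucleus cells.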

[1] = 12 h, 1 µM, compound concentration 1 uM, replicate 1
[2] = 12 h, 1 µM, compound concentration 1 uM, replicate 2
[3] = 12 h, 10 µM, compound concentration 10 uM, replicate 1
[4] = 12 h, 10 µM, compound concentration 10 uM, replicate 2
[5] = 24 h, 1 µM, compound concentration 1 uM, replicate 1
[6] = 24 h, 1 µM, compound concentration 1 uM, replicate 2
[7] = 24 h, 10 µM, compound concentration 10 uM, replicate 1
[8] = 24 h, 10 µM, compound concentration 10 uM, replicate 2
[9] = 48 h, 1 µM, compound concentration 1 uM, replicate 1
[10] = 48 h, 1 µM, compound concentration 1 uM, replicate 2
[11] = 48 h, 10 µM, compound concentration 10 uM, replicate 1
[12] = 48 h, 10 µM, compound concentration 10 uM, replicate 2

## c1cn2cc(-c3ccc4cn[nH]c4c3)nc(Nc3ccc(N4CCOCC4)cc3)c2n1 [ENTOSPLETINIB]
[1]
  Population Apoptotic (%): 60%
  Population Fragmented Nuclei (%): 23%
  Population Healthy Nuclei (%): 36%
  Population Hoechst High Intensity Objects (%): 14%
  Population Membrane Permeable-Phenotype (%): 20%
  Population Mitochondria Different-Phenotype (%): 12%
  Population Mitotic Cells (%): 39%
  Population Normal (%): 85%
  Population Pyknosed Nuclei (%): 40%
  Population Tubulin-Different-Phenotype (%): 52%
  Total Cell Count: 81
[2]
  Population Apoptotic (%): 40%
  Population Fragmented Nuclei (%): 16%
  Population Healthy Nuclei (%): 73%
  Population Hoechst High Intensity Objects (%): 5%
  Population Membrane Permeable-Phenotype (%): 10%
  Population Mitochondria Different-Phenotype (%): 23%
  Population Mitotic Cells (%): 60%
  Population Normal (%): 94%
  Population Pyknosed Nuclei (%): 9%
  Population Tubulin-Different-Phenotype (%): 25%
  Total Cell Count: 59
[3]
  Population Apoptotic (%): 51%
  Population Fragmented Nuclei (%): 24%
  Population Healthy Nuclei (%): 3%
  Population Hoechst High Intensity Objects (%): 41%
  Population Membrane Permeable-Phenotype (%): 14%
  Population Mitochondria Different-Phenotype (%): 4%
  Population Mitotic Cells (%): 48%
  Population Normal (%): 58%
  Population Pyknosed Nuclei (%): 72%
  Population Tubulin-Different-Phenotype (%): 23%
  Total Cell Count: 1163
[4]
  Population Apoptotic (%): 92%
  Population Fragmented Nuclei (%): 30%
  Population Healthy Nuclei (%): 2%
  Population Hoechst High Intensity Objects (%): 25%
  Population Membrane Permeable-Phenotype (%): 21%
  Population Mitochondria Different-Phenotype (%): 82%
  Population Mitotic Cells (%): 7%
  Population Normal (%): 74%
  Population Pyknosed Nuclei (%): 67%
  Population Tubulin-Different-Phenotype (%): 78%
  Total Cell Count: 56
[5]
  Population Apoptotic (%): 60%
  Population Fragmented Nuclei (%): 25%
  Population Healthy Nuclei (%): 57%
  Population Hoechst High Intensity Objects (%): 11%
  Population Membrane Permeable-Phenotype (%): 23%
  Population Mitochondria Different-Phenotype (%): 7%
  Population Mitotic Cells (%): 40%
  Population Normal (%): 88%
  Population Pyknosed Nuclei (%): 16%
  Population Tubulin-Different-Phenotype (%): 51%
  Total Cell Count: 102
[6]
  Population Apoptotic (%): 14%
  Population Fragmented Nuclei (%): 14%
  Population Healthy Nuclei (%): 74%
  Population Hoechst High Intensity Objects (%): 4%
  Population Membrane Permeable-Phenotype (%): 17%
  Population Mitochondria Different-Phenotype (%): 15%
  Population Mitotic Cells (%): 85%
  Population Normal (%): 95%
  Population Pyknosed Nuclei (%): 11%
  Population Tubulin-Different-Phenotype (%): 21%
  Total Cell Count: 78
[7]
  Population Apoptotic (%): 48%
  Population Fragmented Nuclei (%): 22%
  Population Healthy Nuclei (%): 3%
  Population Hoechst High Intensity Objects (%): 44%
  Population Membrane Permeable-Phenotype (%): 23%
  Population Mitochondria Different-Phenotype (%): 4%
  Population Mitotic Cells (%): 51%
  Population Normal (%): 55%
  Population Pyknosed Nuclei (%): 74%
  Population Tubulin-Different-Phenotype (%): 47%
  Total Cell Count: 1126
[8]
  Population Apoptotic (%): 89%
  Population Fragmented Nuclei (%): 33%
  Population Healthy Nuclei (%): 2%
  Population Hoechst High Intensity Objects (%): 26%
  Population Membrane Permeable-Phenotype (%): 8%
  Population Mitochondria Different-Phenotype (%): 36%
  Population Mitotic Cells (%): 10%
  Population Normal (%): 73%
  Population Pyknosed Nuclei (%): 64%
  Population Tubulin-Different-Phenotype (%): 20%
  Total Cell Count: 65
[9]
  Population Apoptotic (%): 75%
  Population Fragmented Nuclei (%): 29%
  Population Healthy Nuclei (%): 65%
  Population Hoechst High Intensity Objects (%): 15%
  Population Membrane Permeable-Phenotype (%): 18%
  Population Mitochondria Different-Phenotype (%): 6%
  Population Mitotic Cells (%): 25%
  Population Normal (%): 84%
  Population Pyknosed Nuclei (%): 4%
  Population Tubulin-Different-Phenotype (%): 39%
  Total Cell Count: 104
[10]
  Population Apoptotic (%): 33%
  Population Fragmented Nuclei (%): 28%
  Population Healthy Nuclei (%): 68%
  Population Hoechst High Intensity Objects (%): 11%
  Population Membrane Permeable-Phenotype (%): 9%
  Population Mitochondria Different-Phenotype (%): 1%
  Population Mitotic Cells (%): 66%
  Population Normal (%): 88%
  Population Pyknosed Nuclei (%): 2%
  Population Tubulin-Different-Phenotype (%): 50%
  Total Cell Count: 116
[11]
  Population Apoptotic (%): 43%
  Population Fragmented Nuclei (%): 14%
  Population Healthy Nuclei (%): 4%
  Population Hoechst High Intensity Objects (%): 47%
  Population Membrane Permeable-Phenotype (%): 14%
  Population Mitochondria Different-Phenotype (%): 0%
  Population Mitotic Cells (%): 56%
  Population Normal (%): 52%
  Population Pyknosed Nuclei (%): 80%
  Population Tubulin-Different-Phenotype (%): 17%
  Total Cell Count: 1093
[12]
  Population Apoptotic (%): 82%
  Population Fragmented Nuclei (%): 24%
  Population Healthy Nuclei (%): 6%
  Population Hoechst High Intensity Objects (%): 64%
  Population Membrane Permeable-Phenotype (%): 12%
  Population Mitochondria Different-Phenotype (%): 12%
  Population Mitotic Cells (%): 17%
  Population Normal (%): 35%
  Population Pyknosed Nuclei (%): 69%
  Population Tubulin-Different-Phenotype (%): 46%
  Total Cell Count: 1794
